≈ marks a conversion by molar mass, not a printed value. Calls of active or inactive are those of the source. No cut-off for these calls is given here.
How the values were obtained:
Type in all cases: functional
Staphylococcus aureus [1] = assay: Antibacterial activity Staphylococcus aureus NCIM 2079 at 100 ug/disc by agar-well diffusion assay; details: for zone of inhibition at 100 µg/disc: read-out: DIZ
How it was run: (§1)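 Agar-well diffusion screen against standard strains. Zone of inhibition is the read-out. Chloramphenicol, nystatin and ravuconazole were run as positive controls.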

Pseudomonas aeruginosa [2] = assay: Antibacterial activity Pseudomonas aeruginosa NCIM 2036 at 100 ug/disc by agar-well diffusion assay; details: for zone of inhibition at 100 µg/disc: read-out: DIZ; how it was run: as §1
Pseudomonas aeruginosa [3] = assay: Antibacterial activity Pseudomonas aeruginosa NCIM 2036 after 24 hrs by NCCLS method
How it was run: (§2)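 Broth microdilution MIC per NCCLS. Compounds dissolved in DMSO, serially diluted in growth medium, incubated at 37 °C. Read at 24 h for bacteria and 24–72 h for fungi. MIC90 taken as the first well with about 90% growth reduction relative to the drug-free well.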

Bacillus subtilis [4] = assay: Antibacterial activity Bacillus subtilis NCIM 2250 after 24 hrs by NCCLS method; how it was run: as §2
Staphylococcus aureus [5] = assay: Antibacterial activity Staphylococcus aureus NCIM 2079 after 24 hrs by NCCLS method; how it was run: as §2
Candida albicans [6] = assay: Antifungal activity Candida albicans NCIM 3471 at 100 ug/disc by agar-well diffusion assay; details: for zone of inhibition at 100 µg/disc: read-out: DIZ; how it was run: as §1
Escherichia coli [7] = assay: Antibacterial activity Escherichia coli NCIM 2109 at 100 ug/disc by agar-well diffusion assay; details: for zone of inhibition at 100 µg/disc: read-out: DIZ; how it was run: as §1
Bacillus subtilis [8] = assay: Antibacterial activity Bacillus subtilis NCIM 2250 at 100 ug/disc by agar-well diffusion assay; details: for zone of inhibition at 100 µg/disc: read-out: DIZ; how it was run: as §1
Escherichia coli [9] = assay: Antibacterial activity Escherichia coli NCIM 2109 after 24 hrs by NCCLS method; how it was run: as §2
Aspergillus niger [10] = assay: Antifungal activity Aspergillus niger NCIM 545 at 100 ug/disc by agar-well diffusion assay; details: for zone of inhibition at 100 µg/disc: read-out: DIZ; how it was run: as §1
Aspergillus niger [11] = assay: Antifungal activity Aspergillus niger NCIM 545 after 24 to 72 hrs by NCCLS method; how it was run: as §2
Candida albicans [12] = assay: Antifungal activity Candida albicans NCIM 3471 after 24 to 72 hrs by NCCLS method; how it was run: as §2

| Compound | diameter of the inhibition zone (DIZ) (Staphylococcus aureus [1]) | diameter of the inhibition zone (DIZ) (Pseudomonas aeruginosa [2]) | MIC (Pseudomonas aeruginosa [3]) | MIC (Bacillus subtilis [4]; NCIM 2250, 24 h) [µg/mL] | MIC (Staphylococcus aureus [5]) | zone of inhibition at 100 µg/disc (Candida albicans [6]) [mm] | zone of inhibition at 100 µg/disc (Bacillus subtilis [8]) [mm] | zone of inhibition at 100 µg/disc (Aspergillus niger [10]) [mm] | MIC (Aspergillus niger [11]) | MIC (Candida albicans [12]) | zone of inhibition at 100 µg/disc (Pseudomonas aeruginosa [2]) [mm] | MIC (Pseudomonas aeruginosa [3]; NCIM 2036, 24 h) [µg/mL] | MIC (Bacillus subtilis [4]) | diameter of the inhibition zone (DIZ) (Bacillus subtilis [8]) | MIC (Escherichia coli [9]; NCIM 2109, 24 h) [µg/mL] | zone of inhibition at 100 µg/disc (Escherichia coli [7]) [mm] | zone of inhibition at 100 µg/disc (Staphylococcus aureus [1]) [mm] | MIC (Staphylococcus aureus [5]; NCIM 2079, 24 h) [µg/mL] | further results |
| --- | --- | --- | --- | --- | --- | --- | --- | --- | --- | --- | --- | --- | --- | --- | --- | --- | --- | --- | --- |
| O=[N+]([O-])c1ccc(/C(Cn2cncn2)=N\Nc2nc(-c3ccc(F)cc3)cs2)cc1 | inactive | inactive | inactive | > 64 | inactive | 11.2 | 11.3 | 14.4 | > 64 µg/mL | > 64 µg/mL |  |  |  |  |  |  |  |  | diameter of the inhibition zone (DIZ) (Escherichia coli [7]): inactive; MIC (Escherichia coli [9]): inactive |
| Fc1ccc(/C(Cn2cncn2)=N\Nc2nc(-c3ccc(Br)cc3)cs2)cc1 | inactive |  |  |  | inactive | 14.8 |  | 15.8 | 64 µg/mL (≈ 140 µM) | 64 µg/mL (≈ 140 µM) | 18.2 | 32 (≈ 70 µM) | inactive | inactive | 64 (≈ 140 µM) |  |  |  | diameter of the inhibition zone (DIZ) (Escherichia coli [7]): inactive |
| FC(F)(F)c1cc(/C(Cn2cncn2)=N\Nc2nc(-c3cc(C(F)(F)F)cc(C(F)(F)F)c3)cs2)cc(C(F)(F)F)c1 | inactive | inactive | inactive |  | inactive | 11.7 |  | 15.2 | 32 µg/mL (≈ 50.6 µM) | 64 µg/mL (≈ 101 µM) |  |  | inactive | inactive |  | 13.1 |  |  | MIC (Escherichia coli [9]): inactive |
| FC(F)(F)c1cc(/C(Cn2cncn2)=N\Nc2nc(-c3ccc(Br)cc3)cs2)cc(C(F)(F)F)c1 | inactive |  |  | > 64 | inactive |  | 10.1 |  | inactive | inactive | 20.4 | 32 (≈ 55.6 µM) |  |  | > 64 | 17 |  |  | diameter of the inhibition zone (DIZ) (Candida albicans [6]): inactive; diameter of the inhibition zone (DIZ) (Aspergillus niger [10]): inactive |
| O=[N+]([O-])c1ccc(/C(Cn2cncn2)=N\Nc2nc(-c3ccc(Cl)cc3)cs2)cc1 |  | inactive | inactive | 64 (≈ 145 µM) |  |  | 15.8 |  | inactive | inactive |  |  |  |  |  |  | 14.2 | > 64 | diameter of the inhibition zone (DIZ) (Candida albicans [6]): inactive; diameter of the inhibition zone (DIZ) (Escherichia coli [7]): inactive; MIC (Escherichia coli [9]): inactive; diameter of the inhibition zone (DIZ) (Aspergillus niger [10]): inactive |
| FC(F)(F)c1cc(/C(Cn2cncn2)=N\Nc2nc(-c3ccc(Cl)cc3)cs2)cc(C(F)(F)F)c1 | inactive |  |  |  | inactive | 17.6 |  | 19.1 | 16 µg/mL (≈ 30.1 µM) | 32 µg/mL (≈ 60.3 µM) | 26.8 | 32 (≈ 60.3 µM) | inactive | inactive | > 64 | 13.2 |  |  |  |
| O=C(O)c1cn(C2CC2)c2cc(N3CCNCC3)c(F)cc2c1=O [CIPROFLOXACIN] |  |  |  | 16 (≈ 48.3 µM) |  |  | 26.7 |  |  |  | 30.9 | 16 (≈ 48.3 µM) |  |  |  | 26.2 | 28.4 |  |  |
| Brc1ccc(/C(Cn2cncn2)=N\Nc2nc(-c3ccc(Br)cc3)cs2)cc1 | inactive | inactive | inactive |  | inactive | 13.9 |  | 15.3 | > 64 µg/mL | > 64 µg/mL |  |  | inactive | inactive | > 64 | 10.9 |  |  |  |
| FC(F)(F)c1cc(-c2csc(N/N=C(/Cn3cncn3)c3ccc(Cl)cc3)n2)cc(C(F)(F)F)c1 |  |  |  |  |  | 20.7 |  | 8.66 | > 64 µg/mL | 32 µg/mL (≈ 60.3 µM) | 26.1 | 32 (≈ 60.3 µM) | inactive | inactive | > 64 | 15.6 | 11.2 | > 64 |  |
| Fc1ccc(/C(Cn2cncn2)=N\Nc2nc(-c3ccc(Cl)cc3)cs2)cc1 |  | inactive | inactive | 32 (≈ 77.5 µM) |  | 18.8 | 20.5 | 20.7 | 16 µg/mL (≈ 38.8 µM) | 32 µg/mL (≈ 77.5 µM) |  |  |  |  | > 64 | 15.9 | 22.3 | 64 (≈ 155 µM) |  |
| O=[N+]([O-])c1ccc(-c2csc(N/N=C(/Cn3cncn3)c3ccc(Cl)cc3)n2)cc1 | inactive | inactive | inactive | > 64 | inactive | 11.7 | 12.2 | 14.5 | > 64 µg/mL | > 64 µg/mL |  |  |  |  | > 64 | 10.6 |  |  |  |
| NYSTATIN |  |  |  |  |  |  |  |  | 16 µg/mL | 16 µg/mL |  |  |  |  |  |  |  |  | inhibition zone (IZ) (Candida albicans [6]): 23.3 mm; inhibition zone (IZ) (Aspergillus niger [10]): 21.6 mm |
| Fc1ccc(/C(Cn2cncn2)=N\Nc2nc(-c3ccc(F)cc3)cs2)cc1 |  |  |  | 32 (≈ 80.7 µM) |  | 16.3 | 24.4 | 20.4 | 16 µg/mL (≈ 40.4 µM) | 64 µg/mL (≈ 161 µM) | 24.1 | 32 (≈ 80.7 µM) |  |  | 32 (≈ 80.7 µM) | 21.5 | 16.1 | 64 (≈ 161 µM) |  |
| O=[N+]([O-])c1ccc(/C(Cn2cncn2)=N\Nc2nc(-c3ccc([N+](=O)[O-])cc3)cs2)cc1 | inactive |  |  |  | inactive |  |  |  | inactive | inactive | 20.8 | 64 (≈ 142 µM) | inactive | inactive | > 64 | 10.8 |  |  | diameter of the inhibition zone (DIZ) (Candida albicans [6]): inactive; diameter of the inhibition zone (DIZ) (Aspergillus niger [10]): inactive |
| Clc1ccc(/C(Cn2cncn2)=N\Nc2nc(-c3ccc(Cl)cc3)cs2)cc1 |  |  |  |  |  | 20.4 |  | 19.5 | 32 µg/mL (≈ 74.5 µM) | 32 µg/mL (≈ 74.5 µM) | 28.9 | 16 (≈ 37.3 µM) | inactive | inactive | > 64 | 9.65 | 18.8 | 64 (≈ 149 µM) |  |

Reference: ChEMBL document CHEMBL2040750, “Hybrids of ravuconazole: synthesis and biological evaluation” (2012)
